# According to ChEMBL document CHEMBL1128218, “New alpha-thiol dipeptide dual inhibitors of angiotensin-I converting enzyme and neutral endopeptidase EC 3.4.24.11” (J Med Chem, 1995):
# Columns and labels:
# [1] = target: T1, Angiotensin-converting enzyme (Rattus norvegicus) (UniProt P47820); experiment: Evaluation of plasma inhibition of Angiotensin I converting enzyme activity in conscious rat 6 hours after ia administration at a dose of 10 mg/kg; type: functional, organism-based; design: dose 10 mg/kg
# T1 sequence (whole entry): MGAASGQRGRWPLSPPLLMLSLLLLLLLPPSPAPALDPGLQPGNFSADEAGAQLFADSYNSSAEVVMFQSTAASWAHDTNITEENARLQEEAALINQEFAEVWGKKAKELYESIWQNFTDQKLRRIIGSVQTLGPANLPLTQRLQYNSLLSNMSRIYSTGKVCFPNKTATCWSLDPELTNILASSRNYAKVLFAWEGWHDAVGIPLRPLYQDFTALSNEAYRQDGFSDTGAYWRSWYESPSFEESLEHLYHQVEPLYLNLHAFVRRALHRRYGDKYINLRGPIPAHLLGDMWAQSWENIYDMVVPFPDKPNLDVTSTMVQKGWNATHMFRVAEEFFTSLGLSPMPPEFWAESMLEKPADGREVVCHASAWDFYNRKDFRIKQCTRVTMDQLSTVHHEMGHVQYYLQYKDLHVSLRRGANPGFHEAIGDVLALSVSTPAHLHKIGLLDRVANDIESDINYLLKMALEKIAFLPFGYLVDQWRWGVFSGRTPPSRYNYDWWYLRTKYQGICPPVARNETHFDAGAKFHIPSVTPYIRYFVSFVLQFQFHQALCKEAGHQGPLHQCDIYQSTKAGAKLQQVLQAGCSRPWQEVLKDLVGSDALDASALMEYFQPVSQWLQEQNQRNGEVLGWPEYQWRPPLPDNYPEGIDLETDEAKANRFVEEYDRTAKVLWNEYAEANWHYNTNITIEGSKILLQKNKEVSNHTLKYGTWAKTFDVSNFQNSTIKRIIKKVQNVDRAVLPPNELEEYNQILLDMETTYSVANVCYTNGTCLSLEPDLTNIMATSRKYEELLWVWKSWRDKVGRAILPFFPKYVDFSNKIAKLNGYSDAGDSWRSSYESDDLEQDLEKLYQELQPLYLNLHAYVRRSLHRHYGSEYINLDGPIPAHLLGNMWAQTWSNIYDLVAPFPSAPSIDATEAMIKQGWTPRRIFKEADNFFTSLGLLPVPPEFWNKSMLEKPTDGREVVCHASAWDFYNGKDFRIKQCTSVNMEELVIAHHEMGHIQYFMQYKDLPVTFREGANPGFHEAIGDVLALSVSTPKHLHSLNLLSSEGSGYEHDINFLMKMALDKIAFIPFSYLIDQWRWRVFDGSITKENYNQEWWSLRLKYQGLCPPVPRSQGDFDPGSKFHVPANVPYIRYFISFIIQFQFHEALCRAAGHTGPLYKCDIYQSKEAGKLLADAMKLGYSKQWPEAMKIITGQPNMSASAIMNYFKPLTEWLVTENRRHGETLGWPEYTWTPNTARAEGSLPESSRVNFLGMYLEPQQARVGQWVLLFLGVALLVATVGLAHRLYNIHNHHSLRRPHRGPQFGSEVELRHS
# In short: (§1)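 Male conscious normotensive Sprague-Dawley rats (275-390 g) fitted the day before with femoral arterial and venous catheters under methohexital anesthesia. Three angiotensin-I challenges (300 ng/kg iv) given as baseline. Compound given iv, ia or po (12.3 mg/kg po dose in 3% cornstarch at 1 mg/mL), then AI challenges repeated at set times. Pressor response compared with the mean baseline response and expressed as % inhibition.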
# [2] = target: T1, Angiotensin-converting enzyme (Rattus norvegicus); experiment: Evaluation of plasma inhibition of Angiotensin I converting enzyme activity in conscious rat 2 hours after ia administration at a dose of 10 mg/kg; type: functional, organism-based; design: dose 10 mg/kg; in short: as §1
# [3] = target: T1, Angiotensin-converting enzyme (Rattus norvegicus); experiment: Evaluation of plasma inhibition of Angiotensin I converting enzyme activity in conscious rat 1 hour after oral administration at a dose of 10 mg/kg; type: functional, organism-based; design: dose 10 mg/kg
# [4] = target: T1, Angiotensin-converting enzyme (Rattus norvegicus); experiment: Evaluation of plasma inhibition of Angiotensin I converting enzyme activity in conscious rat 2 hour after oral administration at a dose of 10 mg/kg; type: functional, organism-based; design: dose 10 mg/kg
# [5] = target: T1, Angiotensin-converting enzyme (Rattus norvegicus); experiment: Evaluation of plasma inhibition of Angiotensin I converting enzyme activity in conscious rat 1 hour after ia administration at a dose of 10 mg/kg; type: functional, organism-based; design: dose 10 mg/kg; in short: as §1
# [6] = target: T1, Angiotensin-converting enzyme (Rattus norvegicus); experiment: Evaluation of plasma inhibition of Angiotensin I converting enzyme activity in conscious rat 6 hour after oral administration at a dose of 10 mg/kg; type: functional, organism-based; design: dose 10 mg/kg; in short: as §1
# [7] = target: T1, Angiotensin-converting enzyme (Rattus norvegicus); settings: Plasma; 10 mg/kg
# [8] = target: T1, Angiotensin-converting enzyme (Rattus norvegicus); experiment: Evaluation of plasma inhibition of Angiotensin I converting enzyme activity in conscious rat 4 hours after ia administration at a dose of 10 mg/kg; type: functional, organism-based; design: dose 10 mg/kg; in short: as §1
# [9] = target: T2, Angiotensin-converting enzyme (Oryctolagus cuniculus, UniProt P12822); experiment: Evaluation of in vitro inhibitory activity against Angiotensin I converting enzyme
# T2 sequence (P12822 whole entry): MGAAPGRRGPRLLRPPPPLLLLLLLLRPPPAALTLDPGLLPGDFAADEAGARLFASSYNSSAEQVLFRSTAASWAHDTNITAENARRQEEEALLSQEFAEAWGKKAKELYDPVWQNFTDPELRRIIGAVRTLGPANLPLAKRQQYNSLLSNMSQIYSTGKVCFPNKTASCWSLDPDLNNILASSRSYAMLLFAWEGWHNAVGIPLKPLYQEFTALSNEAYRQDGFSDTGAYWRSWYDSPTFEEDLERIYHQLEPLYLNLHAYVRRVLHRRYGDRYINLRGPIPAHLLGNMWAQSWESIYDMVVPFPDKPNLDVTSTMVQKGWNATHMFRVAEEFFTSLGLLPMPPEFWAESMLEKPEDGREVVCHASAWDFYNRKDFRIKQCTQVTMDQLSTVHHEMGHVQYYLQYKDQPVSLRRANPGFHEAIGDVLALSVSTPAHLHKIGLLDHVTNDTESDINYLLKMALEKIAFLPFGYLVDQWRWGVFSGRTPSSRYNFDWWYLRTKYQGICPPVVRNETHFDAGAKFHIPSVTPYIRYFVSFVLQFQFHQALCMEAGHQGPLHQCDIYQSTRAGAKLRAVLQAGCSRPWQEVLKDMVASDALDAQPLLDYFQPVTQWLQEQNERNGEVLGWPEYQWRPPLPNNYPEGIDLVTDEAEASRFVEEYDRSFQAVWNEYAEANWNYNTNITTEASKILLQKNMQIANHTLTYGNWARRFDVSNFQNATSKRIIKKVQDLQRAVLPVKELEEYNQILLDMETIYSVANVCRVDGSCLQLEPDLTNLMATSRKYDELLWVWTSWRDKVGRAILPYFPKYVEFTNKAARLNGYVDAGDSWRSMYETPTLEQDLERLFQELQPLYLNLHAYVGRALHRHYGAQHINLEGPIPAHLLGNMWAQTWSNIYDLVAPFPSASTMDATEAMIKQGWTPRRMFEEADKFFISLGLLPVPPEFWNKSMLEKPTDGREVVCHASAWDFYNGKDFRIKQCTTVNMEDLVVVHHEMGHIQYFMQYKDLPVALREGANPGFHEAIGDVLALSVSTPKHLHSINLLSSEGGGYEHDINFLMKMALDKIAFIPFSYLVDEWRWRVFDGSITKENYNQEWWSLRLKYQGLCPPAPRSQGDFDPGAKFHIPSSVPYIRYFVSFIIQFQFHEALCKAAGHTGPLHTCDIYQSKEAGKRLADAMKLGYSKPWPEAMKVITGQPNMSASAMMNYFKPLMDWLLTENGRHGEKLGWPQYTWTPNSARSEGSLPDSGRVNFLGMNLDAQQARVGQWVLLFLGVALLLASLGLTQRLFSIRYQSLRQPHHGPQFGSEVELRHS
# In short: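 Rabbit lung ACE in 300 mM NaCl, 100 mM KH2PO4 (pH 8.3). Enzyme and drug mixed, then hippurylhistidylleucine (2 mg/mL stock) added and incubated 75 min at room temperature. Stopped with 1 N NaOH, o-phthalaldehyde added for 10 min at 25 °C, acidified with HCl, OD read at 360 nm.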
# [10] = target: T3, Neprilysin (Rattus norvegicus, UniProt P07861); experiment: Evaluation of in vitro inhibitory activity against Neutral endopeptidase
# T3 sequence (P07861 whole entry): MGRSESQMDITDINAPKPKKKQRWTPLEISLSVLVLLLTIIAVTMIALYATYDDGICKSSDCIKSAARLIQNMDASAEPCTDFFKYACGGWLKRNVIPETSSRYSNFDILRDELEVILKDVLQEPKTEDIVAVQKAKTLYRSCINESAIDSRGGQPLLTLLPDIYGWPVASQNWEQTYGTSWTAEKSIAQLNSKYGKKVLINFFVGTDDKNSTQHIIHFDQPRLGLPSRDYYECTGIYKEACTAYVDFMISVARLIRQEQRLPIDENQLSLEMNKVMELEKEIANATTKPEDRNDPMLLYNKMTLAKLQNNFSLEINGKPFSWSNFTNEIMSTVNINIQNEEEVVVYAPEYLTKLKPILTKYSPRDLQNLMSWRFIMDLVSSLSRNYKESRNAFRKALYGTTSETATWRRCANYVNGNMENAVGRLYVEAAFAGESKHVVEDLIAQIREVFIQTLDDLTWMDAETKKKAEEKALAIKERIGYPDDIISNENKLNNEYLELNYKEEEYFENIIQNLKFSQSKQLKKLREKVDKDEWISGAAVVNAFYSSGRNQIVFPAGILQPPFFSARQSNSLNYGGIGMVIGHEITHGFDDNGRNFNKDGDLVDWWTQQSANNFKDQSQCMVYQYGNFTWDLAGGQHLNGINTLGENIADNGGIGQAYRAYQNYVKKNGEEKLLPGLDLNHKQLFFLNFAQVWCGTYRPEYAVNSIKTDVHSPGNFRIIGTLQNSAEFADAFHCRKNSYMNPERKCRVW
# In short: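 Rat kidney cortex membrane homogenate (4.2 μg protein) preincubated 10 min at 25 °C with increasing inhibitor concentrations. Then 500 μM GAAP (final) in 50 mM Tris pH 7.4 with leucine aminopeptidase M, 25 min at 25 °C. Done in duplicate; IC50 from curves of seven points near the IC50.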
IC50 [9] [nM],IC50 [10] [nM],Structure (SMILES),further results
,,C[C@H](CS)C(=O)N1CCC[C@H]1C(=O)O,inhibition [1]: 3%; inhibition [2]: 60%; inhibition [3]: 100%; inhibition [4]: 78%; inhibition [5]: 96%; inhibition [6]: 13%; inhibition [7]: 36%; inhibition [8]: 26%
139,16,CC(C)[C@H](S)C(=O)NC1(C(=O)N[C@@H](Cc2ccc(-c3ccccc3)cc2)C(=O)O)CCCC1,
62,,CC(C)[C@H](S)C(=O)N[C@@H](Cc1ccc(-c2ccccc2)cc1)C(=O)N[C@@H](Cc1ccc(O)cc1)C(=O)O,
37,3.1,CC(C)[C@H](S)C(=O)NC1(C(=O)N[C@@H](Cc2cccnc2)C(=O)O)CCCC1,
65,15,CC(C)[C@H](S)C(=O)NC1(C(=O)N[C@@H](Cc2ccc(O)cc2)C(=O)O)CC2CCC1C2 (stereo partly specified),

Structure (SMILES),IC50 [9] [nM],IC50 [10] [nM],further results
"CC(C)CC(NP(=O)(O)OC1O[C@@H](C)[C@H](O)[C@@H](O)[C@H]1O)C(=O)N[C@@H](Cc1c[nH]c2ccccc12)C(=O)O (single isomer, unassigned) [PHOSPHORAMIDON]",,26,
